Source: ChEMBL document CHEMBL1126013, “Synthesis and evaluation of some water-soluble prodrugs and derivatives of taxol with antitumor activity” (J Med Chem, 1992)

Key:
Mus musculus [1] = test: Final average tumor weight was measured in mice induced with human mammary carcinoma at a dose of 10 mg/Kg; format: functional
Method in brief: (§1)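 MX-1 human mammary carcinoma xenograft implanted under the renal capsule in mice. Study run at the National Cancer Institute following NIH Publication No. 84-2635. Tumor weights recorded at the start and at the end. Survivors counted after 11 days. %T/C = (Δ tumor weight treated/Δ tumor weight control) × 100 where the tumor grows, and (Δ tumor weight treated/initial control tumor weight) × 100 where it regresses.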

B16 [2] = test: Percentage change in cell number of B16 melanoma cells treated with 10e-6 M dose; format: functional, Mus musculus
Method in brief: (§2)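 B16 melanoma cells exposed to 10⁻⁵ or 10⁻⁶ M compound for 8 h, then rinsed three times with fresh medium. Cells then grown in drug-free medium for 48 h and counted. Result given as percent change relative to the cell number at time zero. Controls are the average of three experiments.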

Mus musculus [3] = test: Initial average tumor weight was measured in mice induced with human mammary carcinoma at a dose of 10 mg/Kg; format: functional; method in brief: as §1
Mus musculus [4] = test: Final average tumor weight was measured in mice induced with human mammary carcinoma at a dose of 22.4 mg/Kg; format: functional; method in brief: as §1
B16 [5] = test: Relative effect on B16 melanoma cell proliferation was determined [IC50 (taxol)/IC50 (derivative)]; format: functional, Mus musculus
Mus musculus [6] = test: Tumor growth or regression measured as Percent treated by control at a dose of 10 mg/Kg to mice with MX-1 xenograft; format: functional; method in brief: as §1
Mus musculus [7] = test: Final average tumor weight was measured in mice induced with human mammary carcinoma at a dose of 6.67 mg/Kg; format: functional; method in brief: as §1
Mus musculus [8] = test: Initial average tumor weight was measured in mice induced with human mammary carcinoma at a dose of 4.45 mg/Kg; format: functional; method in brief: as §1
Mus musculus [9] = test: Initial average tumor weight was measured in mice induced with human mammary carcinoma at a dose of 15 mg/Kg; format: functional; method in brief: as §1
Mus musculus [10] = test: Initial average tumor weight was measured in mice induced with human mammary carcinoma at a dose of 6.67 mg/Kg; format: functional; method in brief: as §1
Mus musculus [11] = test: Number of survivors after 11 days at a dose of 6.67 mg/Kg tested in 5 mice; format: functional
Method in brief: (§3)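 MX-1 human mammary carcinoma xenograft implanted under the renal capsule of mice. The study was run at the National Cancer Institute following the procedures of NIH Publication No. 84-2635. Average tumor weight was recorded at the start and end of treatment, and survivors were counted after 11 days. Dosed groups were compared with an untreated control group.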

Mus musculus [12] = test: Initial average tumor weight was measured in mice induced with human mammary carcinoma at a dose of 22.4 mg/Kg; format: functional; method in brief: as §1
Mus musculus [13] = test: Number of survivors after 11 days at a dose of 15 mg/Kg tested in 6 mice; format: functional; method in brief: as §3
Mus musculus [14] = test: Final average tumor weight was measured in mice induced with human mammary carcinoma at a dose of 4.45 mg/Kg; format: functional; method in brief: as §1
Mus musculus [15] = test: Number of survivors after 11 days at a dose of 10 mg/Kg tested in 6 mice; format: functional; method in brief: as §3
Mus musculus [16] = test: Antitumor activity of taxoland the derivative against mammary carcinoma xenograft in mice; format: functional; method in brief: as §1
Mus musculus [17] = test: Tumor growth or regression measured as Percent treated by control at a dose of 15 mg/Kg to mice with MX-1 xenograft; CR refers to complete remission or when the tumor is no longer detectable; format: functional, organism-based; method in brief: as §1
Mus musculus [18] = test: Tumor growth or regression measured as Percent treated by control at a dose of 22.4 mg/Kg to mice with MX-1 xenograft; Tox refers to toxicity or when < 65% of the animals survive the test; format: functional, organism-based; method in brief: as §1
Mus musculus [19] = test: Number of survivors after 11 days at a dose of 22.4 mg/Kg tested in 6 mice; format: functional; method in brief: as §3
Mus musculus [20] = test: Tumor growth or regression measured as Percent treated by control at a dose of 4.45 mg/Kg to mice with MX-1 xenograft; CR refers to complete remission or when the tumor is no longer detectable; format: functional, organism-based
Method in brief: (§4)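 Subrenal capsule human mammary carcinoma (MX-1) xenograft in mice, run at the National Cancer Institute by NIH Publication No. 84-2635 procedures. Initial and final average tumor weights recorded, with survivors counted after 11 days. %T/C is (Δ tumor weight treated/Δ tumor weight controls)×100 for growing tumors. For regressing tumors it is (Δ tumor weight treated/initial control tumor weight)×100.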

Bos taurus = species: Bos taurus; test: Relative effect on microtubular assembly (Tubulin polymerized by derivative/tubulin polymerized by taxol); format: functional
Method in brief: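 Bovine brain tubulin, purified from microtubule-associated proteins by phosphocellulose chromatography, used at 10 μM. Turbidity followed at 350 nm. Polymer pelleted at 200000g, 37 °C, 4 min, depolymerized on ice, and protein measured by Bradford.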

Mus musculus [21] = test: Final average tumor weight was measured in mice induced with human mammary carcinoma at a dose of 15 mg/Kg; format: functional; method in brief: as §1
Mus musculus [22] = test: Tumor growth or regression measured as Percent treated by control at a dose of 6.67 mg/Kg to mice with MX-1 xenograft; CR refers to complete remission or when the tumor is no longer detectable; format: functional, organism-based; method in brief: as §4
B16 [23] = test: Concentration required to inhibit the proliferation of B16 melanoma cells was determined; format: functional, cell-based; settings: Mus musculus
B16 [24] = test: Percentage change in cell number of B16 melanoma cells treated with 10e-5 M dose; format: functional, Mus musculus; method in brief: as §2
Mus musculus [25] = test: Number of survivors after 11 days at a dose of 4.45 mg/Kg tested in 5 mice; format: functional; method in brief: as §3
Mus musculus [26] = test: Final average tumor weight was measured in mice induced with human mammary carcinoma at a dose of 5.9 mg/Kg; format: functional; method in brief: as §1
Mus musculus [27] = test: Initial average tumor weight was measured in mice induced with human mammary carcinoma at a dose of 8.9 mg/Kg; format: functional; method in brief: as §1
Mus musculus [28] = test: Final average tumor weight was measured in mice induced with human mammary carcinoma at a dose of 20 mg/Kg; format: functional; method in brief: as §1
Mus musculus [29] = test: Tumor growth or regression measured as Percent treated by control at a dose of 5.9 mg/Kg to mice with MX-1 xenograft; format: functional; method in brief: as §4
Mus musculus [30] = test: Initial average tumor weight was measured in mice induced with human mammary carcinoma at a dose of 5.9 mg/Kg; format: functional; method in brief: as §1
Mus musculus [31] = test: Tumor growth or regression measured as Percent treated by control at a dose of 13 mg/Kg to mice with MX-1 xenograft; CR refers to complete remission or when the tumor is no longer detectable; format: functional, organism-based; method in brief: as §1
Mus musculus [32] = test: Number of survivors after 11 days at a dose of 20 mg/Kg tested in 6 mice; format: functional; method in brief: as §3
Mus musculus [33] = test: final average tumor weight was measured in mice induced with human mammary carcinoma at a dose of 13 mg/Kg; format: functional; method in brief: as §4
[34] = Solubility in water; format: physicochemical; settings: read-out: S
Mus musculus [35] = test: Initial average tumor weight was measured in mice induced with human mammary carcinoma at a dose of 30 mg/kg; format: functional; method in brief: as §1
Mus musculus [36] = test: Final average tumor weight was measured in mice induced with human mammary carcinoma at a dose of 8.9 mg/Kg; format: functional; method in brief: as §1
Mus musculus [37] = test: Number of survivors after 11 days at a dose of 8.9 mg/Kg tested in 6 mice; format: functional; method in brief: as §3
Mus musculus [38] = test: Initial average tumor weight was measured in mice induced with human mammary carcinoma at a dose of 20 mg/Kg; format: functional; method in brief: as §1
Mus musculus [39] = test: Number of survivors after 11 days at a dose of 13 mg/Kg tested in 6 mice; format: functional; method in brief: as §3
Mus musculus [40] = test: Tumor growth or regression measured as Percent treated by control at a dose of 8.9 mg/kg to mice with MX-1 xenograft; format: functional; method in brief: as §4
Mus musculus [41] = test: Final average tumor weight was measured in mice induced with human mammary carcinoma at a dose of 30 mg/kg; format: functional; method in brief: as §1
Mus musculus [42] = test: Number of survivors after 11 days at a dose of 5.9 mg/Kg tested in 6 mice; format: functional; method in brief: as §3
Mus musculus [43] = test: Initial average tumor weight was measured in mice induced with human mammary carcinoma at a dose of 13 mg/Kg; format: functional; method in brief: as §1
Mus musculus [44] = test: Tumor growth or regression measured as Percent treated by control at a dose of 30 mg/Kg to mice with MX-1 xenograft; Tox refers to toxicity or when < 65% of the animals survive the test; format: functional, organism-based; method in brief: as §1
Mus musculus [45] = test: Tumor growth or regression measured as Percent treated by control at a dose of 20 mg/Kg to mice with MX-1 xenograft; CR refers to complete remission or when the tumor is no longer detectable; format: functional, organism-based; method in brief: as §1
Mus musculus [46] = test: Number of survivors after 11 days at a dose of 30 mg/kg tested in 6 mice; format: functional; method in brief: as §3

## CC(=O)O[C@H]1C(=O)[C@@]2(C)[C@H]([C@H](OC(=O)c3ccccc3)[C@]3(O)C[C@H](OC(=O)[C@H](O)[C@@H](NC(=O)c4ccccc4)c4ccccc4)C(C)=C1C3(C)C)[C@]1(OC(C)=O)CO[C@@H]1C[C@@H]2O [PACLITAXEL]
Mus musculus [1]
  Final average tumor weight: 0.09 mg
B16 [2]
  Change in cell number: 252%
Mus musculus [3]
  Initial average tumor weight: 0.58 mg
Mus musculus [4]
  Final average tumor weight: 0 mg
B16 [5]
  Relative effect: 1
Mus musculus [6]
  T/C: -84%
Mus musculus [7]
  Final average tumor weight: 0 mg
Mus musculus [8]
  Initial average tumor weight: 0.79 mg
Mus musculus [9]
  Initial average tumor weight: 0.81 mg
Mus musculus [10]
  Initial average tumor weight: 0.74 mg
Mus musculus [11]
  No. of survivors: 5
Mus musculus [12]
  Initial average tumor weight: 0.6 mg
Mus musculus [13]
  No. of survivors: 6
Mus musculus [14]
  Final average tumor weight: 0 mg
Mus musculus [15]
  No. of survivors: 6
Mus musculus [16]
  Relative antitumor activity: 1
Mus musculus [17]
  T/C: Complete remission
Mus musculus [18]
  T/C: Toxic
Mus musculus [19]
  No. of survivors: 3
Mus musculus [20]
  T/C: Complete remission
Bos taurus
  Relative effect: 1
Mus musculus [21]
  Final average tumor weight: 0 mg
Mus musculus [22]
  T/C: Complete remission
B16 [23]
  IC50: 19 nM
B16 [24]
  Change in cell number: 75%
Mus musculus [25]
  No. of survivors: 5

## CC(=O)O[C@H]1C(=O)[C@@]2(C)[C@H]([C@H](OC(=O)c3ccccc3)[C@]3(O)C[C@H](OC(=O)[C@H](OC(=O)CN(C)C)[C@@H](NC(=O)c4ccccc4)c4ccccc4)C(C)=C1C3(C)C)[C@]1(OC(C)=O)CO[C@@H]1C[C@@H]2O.CS(=O)(=O)O
B16 [2]
  Change in cell number: 261%
Mus musculus [26]
  Final average tumor weight: 0.13 mg
Mus musculus [27]
  Initial average tumor weight: 0.77 mg
B16 [5]
  Relative effect: 0.9
Mus musculus [28]
  Final average tumor weight: 0 mg
Mus musculus [29]
  T/C: -78%
Mus musculus [30]
  Initial average tumor weight: 0.61 mg
Mus musculus [31]
  T/C: Complete remission
Mus musculus [32]
  No. of survivors: 4
Mus musculus [33]
  Final average tumor weight: 0 mg
Mus musculus [16]
  Relative antitumor activity: 2
[34]
  solubility: 4.83 mM
Mus musculus [35]
  Initial average tumor weight: 0.68 mg
Mus musculus [36]
  Final average tumor weight: 0.36 mg
Mus musculus [37]
  No. of survivors: 5
Mus musculus [38]
  Initial average tumor weight: 0.56 mg
Bos taurus
  Relative effect: 0.25
Mus musculus [39]
  No. of survivors: 4
Mus musculus [40]
  T/C: -53%
B16 [23]
  IC50: 21 nM
Mus musculus [41]
  Final average tumor weight: 0 mg
Mus musculus [42]
  No. of survivors: 6
B16 [24]
  Change in cell number: 84%
Mus musculus [43]
  Initial average tumor weight: 0.64 mg
Mus musculus [44]
  T/C: Toxic
Mus musculus [45]
  T/C: Complete remission
Mus musculus [46]
  No. of survivors: 1
